Data as given in ChEMBL document CHEMBL4184225, “Discovery of selective 2,4-diaminoquinazoline toll-like receptor 7 (TLR 7) agonists” (Bioorg Med Chem Lett, 2018).
pIC50: −log10 of the molar value.

Key:
[1] = molecular target: T1, Toll-like receptor 7 (Homo sapiens) (UniProt Q9NYK1); assay: Agonist activity at TLR7 in human PBMC assessed as suppression of HCV replicon replication in human HuH7 luc/neo cells harboring RNA encoding bicistronic expression construct comprising wild type HCV type 1b NS3-NS5B regions exposed to conditioned media from compound treated PBMCs by luciferase reporter gene assay; format: cell-based
T1 sequence (whole entry): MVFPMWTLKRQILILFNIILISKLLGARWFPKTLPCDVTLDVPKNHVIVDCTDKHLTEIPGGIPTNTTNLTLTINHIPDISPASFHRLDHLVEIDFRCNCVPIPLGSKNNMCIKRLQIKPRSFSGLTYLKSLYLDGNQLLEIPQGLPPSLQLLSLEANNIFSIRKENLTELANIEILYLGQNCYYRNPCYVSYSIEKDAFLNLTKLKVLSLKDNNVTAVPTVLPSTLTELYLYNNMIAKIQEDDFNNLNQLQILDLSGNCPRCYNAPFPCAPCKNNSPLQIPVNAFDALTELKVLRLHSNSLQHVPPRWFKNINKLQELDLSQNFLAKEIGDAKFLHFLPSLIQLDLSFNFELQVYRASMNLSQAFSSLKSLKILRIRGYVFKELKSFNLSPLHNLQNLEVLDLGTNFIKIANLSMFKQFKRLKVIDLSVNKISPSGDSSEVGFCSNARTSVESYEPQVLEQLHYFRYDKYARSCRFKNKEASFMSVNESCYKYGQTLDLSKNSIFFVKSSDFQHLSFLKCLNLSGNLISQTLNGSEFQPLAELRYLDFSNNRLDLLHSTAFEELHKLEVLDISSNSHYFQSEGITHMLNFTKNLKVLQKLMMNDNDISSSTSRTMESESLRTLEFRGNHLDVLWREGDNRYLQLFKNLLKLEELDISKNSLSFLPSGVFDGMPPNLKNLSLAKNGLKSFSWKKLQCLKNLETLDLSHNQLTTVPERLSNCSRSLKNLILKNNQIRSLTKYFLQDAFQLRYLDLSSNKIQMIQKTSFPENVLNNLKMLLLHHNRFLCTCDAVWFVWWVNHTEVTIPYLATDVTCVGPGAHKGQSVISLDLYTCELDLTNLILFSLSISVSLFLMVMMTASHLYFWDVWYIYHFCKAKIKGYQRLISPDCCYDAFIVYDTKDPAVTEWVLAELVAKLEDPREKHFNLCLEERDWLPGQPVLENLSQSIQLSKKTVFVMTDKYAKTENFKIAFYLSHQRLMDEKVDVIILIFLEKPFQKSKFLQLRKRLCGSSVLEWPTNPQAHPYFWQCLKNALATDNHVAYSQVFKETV
Outline: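 PBMCs from buffy coats of at least two donors (Ficoll), in RPMI with 10% human AB serum, 2 x 10^5 cells/well, incubated overnight with compound. Supernatant transferred onto Huh7-luc/neo replicon cells plated the day before (2.2 x 10^3/well). Luciferase read after 24 h. EC50 is the concentration applied to PBMCs giving 50% luciferase reduction. Recombinant IFN-α2a standard.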

[2] = Cytotoxic activity against HEK293 cells assessed as reduction in cell viability incubated for 6 hrs; format: cell-based; details: human
Outline: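 HEK293 cells transfected with the CMV-TLR7 construct alone, treated with a compound dilution series for 6 h at 37°C, 5% CO₂. Viability read by ATP luminescence. Reported as CC50.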

[3] = Metabolic stability in mouse liver microsomes assessed as drug metabolism after 15 mins at 1 uM; format: ADME, microsome; details: read-out: Drug metabolism
Outline: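 Compound at 1µM incubated with liver microsomes of the stated species. Percent of compound metabolized after 15 min.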

[4] = Cmax in Sprague-Dawley rat portal vein at 10 mg/kg, po; format: ADME, organism-based; parameters: dose 10 mg/kg, route oral
Outline: (§1)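 Healthy male Sprague-Dawley rats given a single oral dose of 10 mg/kg. Portal vein plasma, systemic plasma and liver sampled. Cmax and Tmax determined, and AUC over 0–last. Liver/plasma ratio calculated from AUC(0-last).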

[5] = AUClast in Sprague-Dawley rat portal vein at 10 mg/kg, po; format: ADME, organism-based; parameters: dose 10 mg/kg, time 0 - last, route oral; outline: as §1
[6] = AUClast in Sprague-Dawley rat plasma at 10 mg/kg, po; format: ADME, organism-based; parameters: dose 10 mg/kg, time 0 - last, route oral; outline: as §1
[7] = AUClast in Sprague-Dawley rat liver at 10 mg/kg, po; format: ADME, organism-based; details: in vivo; outline: as §1
[8] = Ratio of AUClast in liver to AUClast in plasma of Sprague-Dawley rat at 10 mg/kg, po; format: ADME, organism-based; details: liver and plasma; outline: as §1
Cytochrome P450 3A4 = Cytochrome P450 3A4 (Homo sapiens, UniProt P08684); assay: Inhibition of CYP3A4 (unknown origin); format: ADME
Cytochrome P450 1A2 = molecular target: T2, Cytochrome P450 1A2 (Homo sapiens, UniProt P05177); assay: Inhibition of CYP1A2 (unknown origin); format: ADME
T2 sequence (P05177 whole entry): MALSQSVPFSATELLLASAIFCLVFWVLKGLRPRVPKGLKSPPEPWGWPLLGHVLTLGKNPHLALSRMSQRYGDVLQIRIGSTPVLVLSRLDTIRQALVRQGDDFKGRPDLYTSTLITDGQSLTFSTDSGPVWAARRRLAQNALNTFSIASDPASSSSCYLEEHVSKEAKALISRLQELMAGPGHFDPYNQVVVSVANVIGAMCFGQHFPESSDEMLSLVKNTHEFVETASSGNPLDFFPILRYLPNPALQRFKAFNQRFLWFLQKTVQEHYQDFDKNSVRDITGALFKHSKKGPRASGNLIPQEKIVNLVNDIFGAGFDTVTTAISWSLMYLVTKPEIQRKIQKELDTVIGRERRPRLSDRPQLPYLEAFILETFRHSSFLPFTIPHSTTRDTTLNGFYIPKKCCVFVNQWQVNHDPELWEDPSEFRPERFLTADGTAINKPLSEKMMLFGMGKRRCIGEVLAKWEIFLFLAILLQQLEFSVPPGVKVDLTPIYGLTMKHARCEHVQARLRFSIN

Cytochrome P450 2C19 = Cytochrome P450 2C19 (Homo sapiens, UniProt P33261); assay: Inhibition of CYP2C19 (unknown origin); format: ADME
Cytochrome P450 2C8 = molecular target: T3, Cytochrome P450 2C8 (Homo sapiens, UniProt P10632); assay: Inhibition of CYP2C8 (unknown origin); format: ADME
T3 sequence (P10632 whole entry): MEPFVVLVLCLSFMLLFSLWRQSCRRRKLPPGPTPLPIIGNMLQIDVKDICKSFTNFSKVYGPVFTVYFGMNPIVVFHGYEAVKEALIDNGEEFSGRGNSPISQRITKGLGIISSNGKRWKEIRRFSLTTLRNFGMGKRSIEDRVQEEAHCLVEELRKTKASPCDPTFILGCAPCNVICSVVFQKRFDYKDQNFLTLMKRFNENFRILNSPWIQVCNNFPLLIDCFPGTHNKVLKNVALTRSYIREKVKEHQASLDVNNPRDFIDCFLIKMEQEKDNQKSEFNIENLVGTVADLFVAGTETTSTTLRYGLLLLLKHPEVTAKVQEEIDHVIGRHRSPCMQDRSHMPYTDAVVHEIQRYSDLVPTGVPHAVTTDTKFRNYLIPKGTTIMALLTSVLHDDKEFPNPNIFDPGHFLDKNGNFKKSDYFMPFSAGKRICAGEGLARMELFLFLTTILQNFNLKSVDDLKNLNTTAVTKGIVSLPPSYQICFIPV

[9] = Cmax in Sprague-Dawley rat liver at 10 mg/kg, po

Cytochrome P450 2C19, sequence (P33261 whole entry): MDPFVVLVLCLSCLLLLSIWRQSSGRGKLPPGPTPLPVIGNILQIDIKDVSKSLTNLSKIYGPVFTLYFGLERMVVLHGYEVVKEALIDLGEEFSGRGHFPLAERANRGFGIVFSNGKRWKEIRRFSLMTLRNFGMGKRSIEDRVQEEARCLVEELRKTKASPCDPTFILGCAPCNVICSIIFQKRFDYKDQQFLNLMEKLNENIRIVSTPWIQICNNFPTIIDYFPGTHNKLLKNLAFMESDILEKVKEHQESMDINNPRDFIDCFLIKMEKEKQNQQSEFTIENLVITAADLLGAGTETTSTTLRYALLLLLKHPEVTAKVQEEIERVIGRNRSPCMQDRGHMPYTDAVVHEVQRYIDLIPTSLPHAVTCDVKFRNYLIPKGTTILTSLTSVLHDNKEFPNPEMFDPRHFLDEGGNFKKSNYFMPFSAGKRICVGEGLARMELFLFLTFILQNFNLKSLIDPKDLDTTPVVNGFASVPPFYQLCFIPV
Cytochrome P450 3A4, sequence (P08684 whole entry): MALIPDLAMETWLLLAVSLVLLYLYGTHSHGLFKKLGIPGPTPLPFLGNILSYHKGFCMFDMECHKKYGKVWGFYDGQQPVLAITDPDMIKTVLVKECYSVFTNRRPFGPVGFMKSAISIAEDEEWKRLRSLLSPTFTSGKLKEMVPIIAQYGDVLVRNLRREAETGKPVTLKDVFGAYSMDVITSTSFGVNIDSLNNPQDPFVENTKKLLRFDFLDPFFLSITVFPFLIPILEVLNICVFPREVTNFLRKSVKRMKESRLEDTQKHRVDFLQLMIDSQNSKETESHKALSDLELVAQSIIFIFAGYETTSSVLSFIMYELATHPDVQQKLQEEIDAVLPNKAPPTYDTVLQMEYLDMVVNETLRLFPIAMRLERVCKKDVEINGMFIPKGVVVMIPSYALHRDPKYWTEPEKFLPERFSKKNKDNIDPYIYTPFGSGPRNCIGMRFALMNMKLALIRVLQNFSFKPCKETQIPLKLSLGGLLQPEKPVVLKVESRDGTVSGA

Row | Structure (SMILES) | MEC [1] [µM] | CC50 at 6 h [2] [µM] | metabolised at 0.25 h, 1 µM [3] [%] | Cmax [4] [ng/mL] | AUC(0-t) [5] [ng·h/mL] | AUC(0-t) [6] [ng·h/mL] | AUClast [7] [ng·h/g] | Kp [8] | pIC50 (Cytochrome P450 3A4) | pIC50 (Cytochrome P450 1A2) | pIC50 (Cytochrome P450 2C19) | pIC50 (Cytochrome P450 2C8) | Cmax [9] [ng/g]
1 | CCCCNc1nc(N)nc2cccc(C(=O)N[C@@H](C)c3ccccc3)c12 | 0.14 | > 25 | 68 | 276 | 902 | 439 | 15841 | 36 | < 5.00 | < 5.00 | < 5.00 | < 5.00 | 4930
2 | CCCCNc1nc(N)nc2ccccc12 | – | 18 to 25 | – | 583 | 1520 | 56 | 6450 | > 100 | – | – | – | – | 2030
3 | CCCCNc1nc(N)nc2cccc(C(=O)N(C)Cc3ccccc3)c12 | 0.27 | > 25 | 99 | 209 | 621 | 37 | 1064 | 30 | 5.07 | < 5.00 | < 5.00 | < 5.00 | 369
4 | CCCCNc1nc(N)nc2cccc(OCc3nccc(OC)c3OC)c12 | 0.034 | 16 | 98 | – | – | – | – | – | 5.00 | 5.39 | < 5.00 | < 5.00 | –
5 | CCCCNc1nc(N)nc2cccc(C(=O)N[C@H](C)c3ccccc3)c12 | > 25 | > 25 | 75 | – | – | – | – | – | < 5.00 | < 5.00 | < 5.00 | < 5.00 | –
6 | CCCCNc1nc(N)nc2cccc(OCc3ccc(CO)cc3OC)c12 | 0.018 | 16 | 98 | – | – | – | – | – | < 5.00 | < 5.00 | < 5.00 | < 5.00 | –
7 | CCCCNc1nc(N)nc2cccc(OCc3ccccc3OC)c12 | 0.33 | > 25 | 98 | – | – | – | – | – | < 5.00 | 5.54 | < 5.00 | < 5.00 | –
8 | CCCCNc1nc(N)nc2cccc(C(=O)NC)c12 | 0.15 | > 25 | 90 | – | – | – | – | – | < 5.00 | < 5.00 | < 5.00 | < 5.00 | –
9 | CCCCNc1nc(N)nc2cccc(OCc3ccccc3)c12 | 0.04 | 10 | 97 | – | – | – | – | – | – | 6.52 | < 5.00 | < 5.00 | –
10 | CCCCNc1nc(N)nc2cccc(C(=O)NC(C)C)c12 | 0.56 | > 25 | 45 | – | – | – | – | – | < 5.00 | < 5.00 | < 5.00 | < 5.00 | –
11 | CCCCNc1nc(N)nc2cccc(OCc3ccccn3)c12 | 0.043 | > 25 | 99 | – | – | – | – | – | < 5.00 | 5.89 | < 5.00 | < 5.00 | –
12 | CCCCNc1nc(N)nc2cccc(OCc3cccnc3)c12 | 0.011 | > 25 | 99 | – | – | – | – | – | 5.17 | 6.05 | < 5.00 | < 5.00 | –
13 | CCCCNc1nc(N)nc2cccc(C(=O)NCc3ccccc3)c12 | 0.03 | > 25 | 92 | – | – | – | – | – | < 5.00 | < 5.00 | < 5.00 | < 5.00 | –
